Measured values reported in ChEMBL document CHEMBL1914377, “Preliminary finding on a new calcium channel entry blocker chemotype: 5,6-diamino-4-hydroxy-2-mercaptopyrimidine derivatives” (J Med Chem, 2011).

Tests used:
[1] = tested on: TT; test: Inhibition of T-type calcium channel expressed in human TT cells using Ba2+ as charge carrier at 10 uM by patch clamp electrophysiological assay relative to control; type: cell-based
Summary of the method: (§1)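 Whole-cell patch clamp with Ba2+ currents. L-type current was recorded in transfected CHO cells and T-type current in TT cells, whose only voltage-gated Ca2+ currents are T-type. The read-out was percent decrease in peak current, comparing the mean of five consecutive steady-state sweeps in control and in drug. Results are mean ± SEM, n = 5–7 cells per group.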

[2] = Cardiovascular activity in guinea pig spontaneously beating right atrium assessed as negative chronotropic activity by measuring decrease of atrial rate; type: functional; conditions: Cavia porcellus, Cardiac atrium
Summary of the method: (§2)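 Log concentration–response curves fitted by probit analysis (Litchfield and Wilcoxon), n = 4–7. They were not calculated when the maximum effect was below 50%.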

[3] = Vasorelaxant activity in guinea pig K+-depolarized guinea pig longitudinal smooth muscle assessed as inhibition of calcium-induced contraction at 10^-4 M relative to control; type: functional; conditions: Cavia porcellus
Summary of the method: (§3)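 Guinea-pig longitudinal smooth muscle depolarized with K+ (80 mM). Percent inhibition of calcium-induced contraction was measured at single concentrations of 10^-4 M, 5 × 10^-5 M or 10^-5 M. Results are mean ± SEM.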

[4] = Cardiovascular activity in guinea pig spontaneously beating right atrium assessed as negative chronotropic activity by measuring decrease of atrial rate at 10^-4 M relative to control; type: functional; conditions: Cavia porcellus, Cardiac atrium
[5] = Cardiovascular activity in guinea pig left atrium assessed as negative inotropic activity by measuring decrease of 1 Hz-induced tension in presence of adenosine A1 receptor antagonist DPCPX; type: functional, tissue-based; conditions: Cavia porcellus, Cardiac atrium
Summary of the method: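 Negative inotropic concentration–response determined in the presence of the A1 antagonist DPCPX at 1 μM.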

[6] = Cardiovascular activity in guinea pig left atrium assessed as negative inotropic activity by measuring decrease of 1 Hz-induced tension at 10^-4 M relative to control; type: functional; conditions: Cavia porcellus, Cardiac atrium
[7] = Vasorelaxant activity in guinea pig K+-depolarized guinea pig longitudinal smooth muscle assessed as inhibition of calcium-induced contraction; type: functional, Cavia porcellus
[8] = tested on: CHO; test: Inhibition of L-type alpha9beta3alpha2/gamma4 calcium channel expressed in CHO cells using Ba2+ as charge carrier at 10 uM by patch clamp electrophysiological assay relative to control; type: cell-based; summary of the method: as §1
[9] = tested on: Aorta; test: Vasorelaxant activity in guinea pig K+-depolarized guinea pig aortic strip assessed as inhibition of calcium-induced contraction at 10^-4 M relative to control; type: functional; conditions: Cavia porcellus
[10] = Cardiovascular activity in guinea pig left atrium assessed as negative inotropic activity by measuring decrease of 1 Hz-induced tension; type: functional, tissue-based; conditions: Cavia porcellus, Cardiac atrium; summary of the method: as §2
[11] = Cardiovascular activity in guinea pig spontaneously beating right atrium assessed as negative chronotropic activity by measuring decrease of atrial rate at 10^-5 M relative to control; type: functional; conditions: Cavia porcellus, Cardiac atrium
[12] = Cardiovascular activity in guinea pig left atrium assessed as negative inotropic activity by measuring decrease of 1 Hz-induced tension at 5 x 10^-5 M relative to control; type: functional; conditions: Cavia porcellus, Cardiac atrium
[13] = Cardiovascular activity in guinea pig spontaneously beating right atrium assessed as negative chronotropic activity by measuring decrease of atrial rate at 5 x 10^-5 M relative to control; type: functional; conditions: Cavia porcellus, Cardiac atrium
[14] = Vasorelaxant activity in guinea pig K+-depolarized guinea pig longitudinal smooth muscle assessed as inhibition of calcium-induced contraction at 10^-5 M relative to control; type: functional; conditions: Cavia porcellus; summary of the method: as §3
[15] = Cardiovascular activity in guinea pig left atrium assessed as negative inotropic activity by measuring decrease of 1 Hz-induced tension at 10^-5 M relative to control; type: functional; conditions: Cavia porcellus, Cardiac atrium
[16] = Vasorelaxant activity in guinea pig K+-depolarized guinea pig longitudinal smooth muscle assessed as inhibition of calcium-induced contraction at 5 x 10^-5 M relative to control; type: functional; conditions: Cavia porcellus; summary of the method: as §3
[17] = tested on: Aorta; test: Vasorelaxant activity in guinea pig K+-depolarized guinea pig aortic strip assessed as inhibition of calcium-induced contraction; type: functional, tissue-based; conditions: Cavia porcellus; summary of the method: as §2
[18] = tested on: Aorta; test: Vasorelaxant activity in guinea pig K+-depolarized guinea pig aortic strip assessed as inhibition of calcium-induced contraction at 5 x 10^-5 M relative to control; type: functional; conditions: Cavia porcellus
[19] = Cardiovascular activity in guinea pig left atrium assessed as negative inotropic activity by measuring decrease of 1 Hz-induced tension at 5 x 10^-6 M relative to control; type: functional; conditions: Cavia porcellus, Cardiac atrium

| IC50 [7] [µM] | SMILES | inhibition [1] [%] | inhibition at 100 µM [4] [%] | inhibition at 100 µM [6] [%] | inhibition [8] [%] | inhibition at 100 µM [9] [%] | EC50 [10] [nM] | inhibition at 10 µM [15] [%] | also measured |
| --- | --- | --- | --- | --- | --- | --- | --- | --- | --- |
| 2.91 | CCn1c(SCc2ccccc2)nc(N)c(N(Cc2ccccc2)Cc2ccccc2)c1=O | 11.9 | 63 | 56 | 60.7 | 7 | 450 | – | EC30 [2]: 18.1 µM; inhibition [3]: 94%; EC50 [5]: 500 nM |
| – | CCCSc1nc(NC(C)=O)c(N(CCC)CCC)c(OCC)n1 | – | – | – | – | 23 | 1000 | – | inhibition at 10 µM [11]: 2%; inhibition at 50 µM [12]: 71% |
| 1.48 | CCn1c(SCc2ccccc2)nc(NC(C)=O)c(N(Cc2ccccc2)Cc2ccccc2)c1=O | 15.2 | – | – | 58 | 25 | 290 | – | EC30 [2]: 14.1 µM; inhibition at 50 µM [13]: 72%; inhibition [14]: 90%; inhibition at 50 µM [12]: 66% |
| – | COCCSc1nc(N)c(N(CCOC)CCOC)c(=O)[nH]1 | – | – | – | – | 10 | 340 | 93 | inhibition at 10 µM [11]: 13% |
| – | CC(=O)Nc1nc(SCc2ccccc2)[nH]c(=O)c1N(Cc1ccccc1)Cc1ccccc1 | – | 95 | 90 | – | 31 | 1410 | – | EC30 [2]: 6.79 µM |
| 13.9 | CCCSc1nc(N)c(N(CCC)CCC)c(=O)[nH]1 | – | – | 87 | – | 54 | 1960 | – | inhibition [16]: 87%; IC50 [17]: 14.9 µM; inhibition at 50 µM [13]: 39% |
| – | CCOc1nc(SCc2ccccc2)nc(N)c1N(Cc1ccccc1)Cc1ccccc1 | – | 33 | 62 | – | – | 1490 | – | inhibition at 50 µM [18]: 2% |
| 10.7 | CCCSc1nc(N)c(N(CCC)CCC)c(OCC)n1 | – | 27 | – | – | 16 | 150 | 68 | inhibition [3]: 83% |
| 4.86 | CCCSc1nc(NC(C)=O)c(N(CCC)CCC)c(=O)n1CC | 22.3 | – | – | 56 | – | 530 | – | inhibition at 50 µM [13]: 13%; inhibition [14]: 72%; inhibition at 50 µM [12]: 60%; inhibition at 50 µM [18]: 13% |
| 21.5 | CCn1c(SCCOC)nc(N)c(N(CCOC)CCOC)c1=O | 24.7 | 11 | – | 52 | 33 | 230 | 76 | inhibition [3]: 60% |
| 23.8 | CCn1c(SCCOC)nc(NC(C)=O)c(N(CCOC)CCOC)c1=O | 12.3 | 2 | 81 | 37 | 2 | 770 | – | inhibition [3]: 91% |
| 3.39 | CCCSc1nc(N)c(N(CCC)CCC)c(=O)n1CC | 35.3 | – | – | 54 | 28 | 600 | 56 | inhibition [16]: 93%; inhibition at 50 µM [13]: 22% |
| – | CCOc1nc(SCc2ccccc2)nc(NC(C)=O)c1N(Cc1ccccc1)Cc1ccccc1 | – | 44 | – | – | – | 270 | 64 | inhibition at 50 µM [18]: 20% |
| – | CCOc1nc(SCCOC)nc(NC(C)=O)c1N(CCOC)CCOC | – | 3 | – | – | 10 | 620 | 80 | – |
| – | Nc1nc(SCc2ccccc2)[nH]c(=O)c1N(Cc1ccccc1)Cc1ccccc1 | – | 80 | 60 | – | – | 3160 | – | EC30 [2]: 8.63 µM; inhibition at 50 µM [18]: 2% |
| – | CCCSc1nc(NC(C)=O)c(N(CCC)CCC)c(=O)[nH]1 | – | – | – | – | 30 | 280 | – | inhibition at 5 µM [19]: 62%; inhibition at 10 µM [11]: 7% |
| – | COCCSc1nc(NC(C)=O)c(N(CCOC)CCOC)c(=O)[nH]1 | – | – | 90 | – | 2 | 960 | – | inhibition at 50 µM [13]: 6% |
| – | CCOc1nc(SCCOC)nc(N)c1N(CCOC)CCOC | – | 45 | – | – | 22 | 310 | – | inhibition at 50 µM [12]: 79% |
